Laboratory results as given in ChEMBL document CHEMBL4513216, “Probing the Open Global Health Chemical Diversity Library for Multistage-Active Starting Points for Next-Generation Antimalarials” (ACS Infect Dis, 2020).

Test: Toxicity liver stage against HepG2, at 10uM
Type: cell-based
Parameters: test concentration 10 uM, cell line HepG2-A16-CD81EGFP
Settings: human, HepG2-A16-CD81EGFP cells; read-out: INHIBITION
Method in brief: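 Uninfected HepG2-A16-CD81EGFP cells, 3 × 10^3 per well, 1536-well, plated on prespotted compound at 10 μM final, parasite-free screening media added to match infected plates; puromycin 10 μM positive, DMSO 0.5% negative; run in parallel with 48 h PbLuc assay at 37 °C, 5% CO2; viability by CellTiter-Glo luminescence, normalized to controls.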

Row | SMILES | cytotoxicity at 10 µM [%]
1 | Cc1noc(C)c1CN1C[C@@H](NS(=O)(=O)N(C)C)[C@H](C(C)C)C1 | 3.61
2 | CC(=O)N1CCCC(c2ccc(C(N)=O)cn2)C1 (stereo unspecified) | 5.07
3 | CCC(Nc1cccc(Oc2ccccn2)c1)C(N)=O (stereo unspecified) | 9.55
4 | COc1ccc(CC(=O)Nc2ccc3ncn(C(C)C)c(=O)c3c2)cc1 | 3.97
5 | CN1C(=O)CO[C@H]2CN(C(=O)c3ccc4c(c3)CCCC4)C[C@@H]21 | 5.45
6 | CN(Cc1ccccc1)C(=O)CN1CCCC(Cn2cncn2)C1 (stereo unspecified) | -11.8
7 | CCOc1ccc(SCCNS(=O)(=O)CC)cc1 | 2.71
8 | CCn1cc(-c2cc(-c3cc(CC(=O)O)cs3)nc(N)c2C#N)c(C)n1 | 1.16
9 | O=C(NC1CCC1)[C@H]1C[C@H]2CN(C(=O)Nc3ccc(F)cc3)C[C@@H]1O2 | 7.2
10 | CCOC(=O)CCC(=O)N1CCC(Oc2ccc(C(F)(F)F)cn2)CC1 | 11.6
11 | O=C(NCCCNc1ccc(C(F)(F)F)cn1)c1ccc(F)cc1 | -8.72
12 | CN(C)C(CNCc1nc(-c2ccsc2)no1)c1cccs1 (stereo unspecified) | 16.3
13 | Cc1ccn(-c2ccc(N3CCCN(Cc4ccccc4)CC3)nn2)n1 | 9.31
14 | Cc1noc(C)c1CN(C)C(=O)Cn1c(=O)n(C)c2ccccc21 | -4.32
15 | Cc1cc(-c2nccs2)nc(C2CCN(Cc3ccncc3)CC2)n1 | 8.6
16 | COc1ccc(C2=NOC(CO)C2)cc1 (stereo unspecified) | 11.2
17 | NCCSc1nccc(-c2cnc(C3CC3)nc2-c2ccco2)n1 | -7.19
18 | COCCN1CCN(Cc2cccc(C(=O)N(C)C)c2)CC1C (stereo unspecified) | 5
19 | CN(C)C(=O)CN1CCCC(CCCc2ccccn2)(C(N)=O)C1 (stereo unspecified) | -23.2
20 | COc1ccc(-c2cc(C3CC3)c(C#N)c(N)n2)cc1F | -2.84
21 | Cc1cc(C)c(C(=O)N2CCc3c(ncn3CCc3ccccc3)C2)[nH]1 | 7.13

Row | SMILES | cytotoxicity at 10 µM [%]
22 | CCN1CC2(CCC1=O)CCN(Cc1nncn1C)CC2 | 4.46
23 | CN(C(=O)c1cc(F)ccc1F)[C@@H]1CC[C@@H](O)[C@@H]1O | -0.822
24 | Cc1nc(C)c(C(=O)N2Cc3ccccc3OCC2Cn2ccnc2)s1 (stereo unspecified) | 9.21
25 | COc1ccc(CN2C[C@@H]3CCCO[C@@H]3[C@H](NC(=O)CC3CC3)C2)cc1 | 25.3
26 | CN1CC(C(=O)Nc2ccc(OCC(F)(F)C(F)F)nc2)CC1=O (stereo unspecified) | -8.64
27 | CC(=O)N1CC(c2ccnc(Nc3nccs3)n2)C1 | 3.23
28 | C[C@@H]1CN(C(=O)c2cc(COc3ccc4c(c3)OCO4)[nH]n2)C[C@H](C)O1 | -6.37
29 | COCCN1CCc2ncnc(NC3CC3)c2CC1 | 5.62
30 | Cc1cc(-c2cnc(C)nc2CN(C)C(=O)c2cc(C3CC3)on2)on1 | -20
31 | CNc1cc(C)nc(-c2cc(NCCO)nc3[nH]ccc23)n1 | 5.85
32 | Cc1cc(C)cc(C2(C(=O)N3CCCC(n4cncn4)C3)CC2)c1 (stereo unspecified) | -3
33 | CCCC(C#N)NC(=O)CCCOc1cccc(C(C)=O)c1 (stereo unspecified) | -46.2
34 | COc1ccccc1C(C)CNC(=O)c1[nH]ncc1Br (stereo unspecified) | 18.1
35 | CCC(C)N1Cc2c(C(=O)N3CCOCC3)nn(C)c2C1 (stereo unspecified) | -95.9
36 | O=C(NCc1nnc2n1CCC2)N1CCc2sccc2C1 | -12.5
37 | O=C(NCC1CCS(=O)(=O)C1)N1CCN(c2cnccn2)CC1 (stereo unspecified) | -7.21
38 | Cc1ccc(-c2cn[nH]c2C2CCCN(c3cc(N)ncn3)C2)cc1 (stereo unspecified) | 55.4
39 | Cc1ccc(-c2noc(CN3CCOC(CN(C)C)C3)n2)cc1F (stereo unspecified) | -5.48
40 | CCN(CC)S(=O)(=O)N1CCCC1C(=O)N1CCSCC1 (stereo unspecified) | -4.71
41 | CCC(CC)c1cc(CNC(=O)N2CCCC(C(=O)NC)C2)on1 (stereo unspecified) | -18.6
42 | CCc1nc(CN(C)CC(=O)N(C)C2CC2)cs1 | -3.54

Row | SMILES | cytotoxicity at 10 µM [%]
43 | Cc1ncsc1C(=O)NCCN1CCCCCC1=O | 12.1
44 | Cc1ccccc1N1CCN(C(=O)c2cnn(C(C)C)c2)C(C)C1 (stereo unspecified) | 1.48
45 | Cc1cnc(C(=O)N2Cc3cc(Cl)ccc3OC3(CCOCC3)C2)cn1 | -37.9
46 | COc1ccc2c(ccn2CCC(=O)Nc2n[nH]c(CC(C)C)n2)c1 | 8.29
47 | CC(C)CCn1cc(C(C(=O)O)N2CCC(c3ccncc3)CC2)cn1 (stereo unspecified) | 3.34
48 | Cc1cccc(-c2ccc(C(=O)N3CCN(C4CC4)CC3)c(=O)[nH]2)c1 | 13.2
49 | CCn1nc(C)c2ncnc(NCCCN3CCOCC3)c21 | 2.06
50 | CNS(=O)(=O)c1ccccc1N1CCN(C(=O)NC(C)C)CC1 | 9.44
51 | O=C(N[C@@H]1CN(c2ncccn2)[C@@H]2CCCO[C@@H]21)c1cscn1 | -142
52 | CCOCC1CN(C(=O)Cc2ccccn2)Cc2cn(CC)nc21 (stereo unspecified) | 5.06
53 | COc1cccc(CCNC(=O)NC(C)C)c1O | 2.27
54 | COc1ccccc1CC(=O)N(C)Cc1cc(C)on1 | 4.76
55 | CC(=O)c1cccc(OCCCC(=O)N(C)CC(N)=O)c1 | 17.3
56 | Cc1cc(C(F)(F)F)nc(C2CCCN2S(C)(=O)=O)n1 (stereo unspecified) | 2.68
57 | CC(C)=CCN1CC2(CCN(Cc3c(F)cccc3F)CC2)CC1=O | -17
58 | OC[C@@H]1CN2CCN(c3ccccn3)C[C@@H]2[C@H]1c1ccccc1 | -2.41
59 | COC1C[C@@H]2CN(C(=O)Cc3ccc(C)s3)C[C@@H]2C1 (stereo partly specified) | 3.53
60 | CCn1c(CN2CCC(O)(C(=O)OC)CC2)nc2c(F)cccc21 | -9.73
61 | Cc1ncsc1C(=O)N(C)Cc1ccccc1 | -6.92
62 | Cn1c(CN2CCCC2)nnc1C1CCCN(C(=O)CN2CCCC2)C1 (stereo unspecified) | -1.9
63 | N#Cc1ccccc1CN1CCC(c2nccn2CC(N)=O)CC1 | -8.61

Row | SMILES | cytotoxicity at 10 µM [%]
64 | OCCN1CCCC(c2nccnc2Oc2ccc(F)cc2)C1 (stereo unspecified) | 25.6
65 | OC(COCc1cccs1)Cn1cc(Br)cn1 (stereo unspecified) | 1.91
66 | COc1ccc(CN2C[C@@H]3COC[C@H](N4CCN(C)CC4)[C@@H]3C2)cc1 | -85.6
67 | O=C(c1ccco1)N1C[C@H]2CCCN(Cc3ccncc3)[C@H]2C1 | 0.361
68 | O=C(Cc1cccnc1)N1CCC2(CC1)CCN(C1CCOCC1)CC2 | -8.25
69 | CCn1cc(-c2nn3c(C(C)C)nnc3s2)c(C)n1 | -14.6
70 | Cc1nc(N2CCN(C(=O)c3cccs3)CC2)cc(-n2cccc2)n1 | 1.01
71 | c1coc(-c2nc3c(c(NCc4n[nH]c5c4CCC5)n2)CCNCC3)c1 | -3.36
72 | CN(CC(O)C1CC1)C(=O)Nc1cc(F)cc(Br)c1 (stereo unspecified) | -3.85
73 | Cc1cnc(-c2nc(NC3CCCC3)ncc2-c2onc(C)c2C)cn1 | -32.5
74 | CCN1CCOC(CNCc2ccccc2OCc2ccncc2)C1 (stereo unspecified) | -8.57
75 | CC1CN(CC(=O)NC(C2CC2)C2CC2)CCN1Cc1nccn1C (stereo unspecified) | -6.48
76 | Cc1ccc(-c2csc3c(=O)[nH]c(N4CCCC(C(=O)O)C4)nc23)cc1 (stereo unspecified) | -68
77 | COc1ccc(C2CCCN2C(=O)NCCCn2ccnc2)cc1 (stereo unspecified) | -13.4
78 | COc1cccc(C2=CCN(CCN3CCCC3=O)CC2)c1 | -10.6
79 | CNC(=O)c1cccc(CNC(C)c2ccc(F)cc2N(C)C)c1 (stereo unspecified) | 0.508
80 | CCNC(=O)C(C)NC(=O)Nc1ccccc1Cl (stereo unspecified) | 5.72
81 | CCc1cnc(C)nc1NCCN1CCOCC1 | -2.66
